Rows were chosen to be rich in hits. Some 1.9% of all compounds tested hit in one or more screens of this group.
Runt-SMMHC FRET – Runt domain-CBFb-SMMHC interaction inhibition. Q01196+Q13951. Cerulean-Runt/Venus-CBFb-SMMHC FRET ratio 530/480, 1 h. inhibition, % at 20 µM. hit rate 0.74% among 220,000. AID 1434;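 active = mean inhibition across duplicate retests at 20 µM reaching about 50%, limit read from the data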;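 note: 0% = DMSO wells and 100% = wells with excess untagged CBFb-SMMHC; inhibitors lower the FRET ratio by blocking Runt binding to CBFb-SMMHC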
Hck-Nef inh – human Hck-Nef kinase inhibition; P08631; Recombinant Hck-YEEI plus Nef, Z-Lyte FRET kinase assay; inhibition, % at 20 µM; hit rate 0.68% among 220,000;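 active = Hck-Nef kinase inhibition above about 50%, limit read from the data; inactive = inhibition below that limit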;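 note: 0% = DMSO with Hck plus Nef and 100% = Hck alone without Nef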
Target sequence (P08631 whole entry, looked up): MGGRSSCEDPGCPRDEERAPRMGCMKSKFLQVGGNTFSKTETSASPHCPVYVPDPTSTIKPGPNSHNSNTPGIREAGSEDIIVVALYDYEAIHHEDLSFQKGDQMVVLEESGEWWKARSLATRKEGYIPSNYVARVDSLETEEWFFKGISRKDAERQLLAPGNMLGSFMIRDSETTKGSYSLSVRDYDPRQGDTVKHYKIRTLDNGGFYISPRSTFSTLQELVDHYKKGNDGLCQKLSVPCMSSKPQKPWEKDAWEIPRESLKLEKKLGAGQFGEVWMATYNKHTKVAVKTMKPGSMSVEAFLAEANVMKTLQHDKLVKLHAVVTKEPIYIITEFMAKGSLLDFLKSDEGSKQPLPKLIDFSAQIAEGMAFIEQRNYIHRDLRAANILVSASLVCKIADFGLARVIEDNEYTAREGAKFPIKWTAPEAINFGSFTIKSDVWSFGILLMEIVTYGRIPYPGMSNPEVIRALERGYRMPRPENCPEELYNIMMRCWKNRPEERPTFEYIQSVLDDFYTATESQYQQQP
Runt-CBFb FRET – blocks binding of human RUNX1 Runt domain to CBFb | Q01196+Q13951 | Cerulean-Runt/Venus-CBFb FRET ratio 530/480, 1 h | inhibition, % at 20 µM | hit rate 0.46% among 220,000 | AID 1496;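 active = inhibition over about 50% at 20 µM in the single-dose screen, limit read from the data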;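 note: 0% = DMSO wells and 100% = excess unlabeled CBFb competitor control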
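test system = Cerulean-tagged RUNX1 Runt domain (FRET donor) fusion protein | reagent = Venus-CBFb binding partner, 100 nM | incubation = protein complex preformed 1 h, compound exposure 1 h, room temperature, dark | detection = FRET fluorescence | read-out basis = loss of energy transfer signal | controls = 5 µM unlabeled CBFb as full-inhibition high control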
RanGTP-Impb inh – disruptors of Ran-importin-beta complex formation – biochemical, FRET, CFP-Ran, YFP-importin-beta, homogeneous, primary screen; cell-free CFP-Ran/YFP-importin-beta FRET ratio; inhibition, % (no concentration beside the values); hit rate 1.1% among 300,000;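 active = more than half of the replicate wells show a fall in the fluorescence ratio signal beyond about 16%, limit read from the data, passing the limit was not always enough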;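 note: 0% = DMSO wells and 100% = Ran loaded with GDP instead of GTP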
Tb hexokinase – T. brucei hexokinase 1 inhibition; recombinant TbHK1, G6PDH-coupled NADH A340; hit rate 0.11% among 220,000; inhibition, % at 10 µM;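 active = inhibition of 50% or more in the single-dose primary screen; inactive = inhibition below 50%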
Starred values were filed as active, the others as inactive; ? = inconclusive; / = no result shown.

SMILES	Runt-SMMHC FRET	Hck-Nef inh	Runt-CBFb FRET	RanGTP-Impb inh	Tb hexokinase
CN(CC(=O)Nc1cccc(F)c1)C(=O)c1ccc(COc2ccccc2)cc1	/	/	/	1	/
CCn1c(=N)c(S(=O)(=O)c2ccc(Cl)cc2)cc2c(=O)n3ccccc3nc21	/	20	/	2	2
CCCCn1c(N)c(S(=O)(=O)c2ccc(C)cc2)c2nc3ccccc3nc21	16	11	3	3	-10
O=C(O)c1ccccc1SCc1csc(-c2ccccc2)n1	/	/	/	27*	/
CCOC(=O)c1c(NC(=O)Nc2ccc(Cl)cc2)sc(C)c1C	0	4	2	2	-7
Cn1cc(/C=N\O)nc2c(=O)n(-c3ccccc3)c(=O)nc1-2	95*	30	84*	33*	1
COc1ccc(S(=O)(=O)Nc2c(C)n(C)n(-c3ccccc3)c2=O)cc1C(=O)O	/	/	/	3	/
O=C(CSc1nc2c([nH]c3ccccc32)c(=O)n1-c1cccc(Cl)c1)N1CCOCC1	-1	53*	/	?	12
N#CC1=C(N)Oc2cc(N)ccc2C1c1ccccc1Cl (stereo not drawn)	/	/	/	133*	/
N#Cc1cc(Cl)c(N2CCOCC2)cc1C#N	-3	0	0	4	-14
C=C(C)c1cccc(C(C)(C)NC(=O)NNC(=O)c2ccccc2O)c1	/	/	/	2	/
CCOC(=O)/C(C#N)=C\c1ccc(N2CCN(C/C=C/c3ccccc3)CC2)cc1	-65	4	-118	91*	-3
N=c1c(S(=O)(=O)c2ccccc2)cc2c(=O)n3ccccc3nc2n1Cc1cccnc1	/	/	/	122*	/
N#Cc1c(N)n(CCOC(=O)c2cccc([N+](=O)[O-])c2)c2nc3ccccc3nc12	31	2	4	4	-1
COCCn1c(N)c(C#N)c2nc3ccccc3nc21	57*	26	108*	71*	-14
COc1ccccc1/C=N/NC(=O)C(=O)N1CCN(c2ccccc2OC)CC1	0	5	-1	0	19
COCc1cc(=O)n2c([nH]c3ccccc32)c1C#N	59*	67*	44	0	-13
CN(C)c1nc(SCC(=O)Nc2ccccc2)nc(N2CCOCC2)n1	-4	17	0	-1	-2
Cc1ccc(S(=O)(=O)[N-]c2nc3ccccc3nc2-n2cc[n+](Cc3ccccc3)c2)cc1	39	13	19	14*	-6
CC(C)N1CCc2c(sc(NC(=O)c3ccc(S(=O)(=O)N4CCCCC4C)cc3)c2C(N)=O)C1 (stereo not drawn)	/	/	/	107*	/
N#Cc1cc2cc3c(cc2nc1N1CCCCC1)OCCO3	107*	-14	34	59*	1
COc1cc(/C=C2\SC(=O)N(CC(=O)Nc3ccc(C)cc3)C2=O)cc(Cl)c1OCC(=O)O	/	/	/	0	/
Cc1ncc([N+](=O)[O-])n1CCOC(=O)NC(NCc1ccccc1Cl)C(Cl)(Cl)Cl (stereo not drawn)	1	1	-1	2	-11
Nc1nc2nc(-c3ccc(Cl)cc3)cc(C(F)(F)F)n2n1	76*	-2	24	?	-4
Cc1ccc(NC(=O)CCC(=O)NNC(=S)Nc2ccc(F)cc2F)cc1C	/	/	/	2	/
SMILES	Runt-SMMHC FRET	Hck-Nef inh	Runt-CBFb FRET	RanGTP-Impb inh	Tb hexokinase
COc1ccc(OC)c(C(=O)NC(CC(N)=O)c2ccc(N3CCN(c4ccccn4)CC3)c([N+](=O)[O-])c2)c1 (stereo not drawn)	/	/	/	0	/
Cc1n[nH]c(C)c1S(=O)(=O)N1CCC(C(=O)Nc2cccc(F)c2)CC1	/	/	/	6	/
CCOc1cc(N2CCOCC2)c(OCC)cc1NC(=O)c1ccccc1C	0	8	0	0	5
Cc1ccc(N=Cc2nc(-c3ccc(C)cc3)oc2O)cc1	-16	6	-14	8	-14
COc1ccc(-c2nnc(-c3cc4c(ccc5ccccc54)oc3=O)o2)cc1	39	2	16	-6	0
CCN1C(=O)/C(=C/N2CCc3ccccc32)SC1=S	62	9	-72	28*	23
O=c1cc(N2CCCCCC2)[nH]c(=O)n1-c1ccc(Cl)cc1	-4	9	0	129*	-9
COc1cccc2sc3ccc(C#CC4(N)CCCCC4)cc3c(=O)c12	/	/	/	55*	/
CCn1nc(NC(=O)C2CCCO2)c2cc3cc(C)ccc3nc21 (stereo not drawn)	45	9	30	44*	-6
COc1ccccc1C1CC(c2ccco2)=NN1S(C)(=O)=O (stereo not drawn)	4	19	3	4	-2

Compound activity (PubChem BioAssay)
